What was measured:
[1] = n-Octanol-buffer partition coefficient, log D of the compound at pH 7.4 by HPLC method; format: physicochemical
Rattus norvegicus = species on record: Rattus norvegicus; test: Displacement of [3H]flunitrazepam from CBR in rat cerebral cortex membranes at 1 uM relative to control; format: cell membranes; conditions: Membrane
Translocator protein = Translocator protein (Rattus norvegicus, UniProt P16257); test: Displacement of [3H]PK11195 from TSPO in rat heart membranes after 15 mins by scintillation counting method; format: cell membranes, Membrane
Sequence of Translocator protein (P16257 whole entry, looked up): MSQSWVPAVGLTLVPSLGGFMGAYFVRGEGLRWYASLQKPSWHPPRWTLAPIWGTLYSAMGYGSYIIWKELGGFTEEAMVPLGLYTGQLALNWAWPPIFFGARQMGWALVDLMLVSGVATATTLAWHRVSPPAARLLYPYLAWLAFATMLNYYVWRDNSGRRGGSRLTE

[2] = Intrinsic clearance in Sprague-Dawley rat hepatic microsomes assessed per mg protein up to 30 mins in presence of NADPH by UPLC-MS method; format: ADME; conditions: liver microsomes, read-out: CLH
How it was run: (§1)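 Hepatic microsomes (male CD1 mouse, male Sprague-Dawley rat, or pooled human) at 0.25 mg/mL protein, substrate 0.5 µM, 1 mM NADPH; samples at 0, 5, 10, 20, 30 min, quenched with 1 volume CH3CN, centrifuged, supernatant by UPLC/HRMS. % remaining vs T0 (analyte/internal standard ratio); k from ln(% stability) vs time; InC = k/protein concentration × 1000.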

[3] = Intrinsic clearance in CD1 mouse hepatic microsomes assessed per mg protein up to 30 mins in presence of NADPH by UPLC-MS method; format: ADME; conditions: liver microsomes, read-out: CLH; how it was run: as §1
[4] = Intrinsic clearance in human hepatic microsomes assessed per mg protein up to 30 mins in presence of NADPH by UPLC-MS method; format: ADME; conditions: liver microsomes, read-out: CLH; how it was run: as §1

| logD [1] | inhibition (Rattus norvegicus) | Ki (Translocator protein) | microsomal CLint [2] | microsomal CLint [3] | microsomal CLint [4] | SMILES |
| --- | --- | --- | --- | --- | --- | --- |
| 3.04 | 0% | 26 nM | – | – | – | Cc1cc(C)n2nc(-c3ccc(CCCF)cc3)c(CC(=O)N3CCCC3)c2n1 |
| 2.61 | 0% | 2.8 nM | > 1000 µL/min/mg | > 1000 µL/min/mg | 862 µL/min/mg | Cc1cc(C)n2nc(-c3ccc(CCCF)cc3)c(CC(=O)N(C)Cc3cccnc3)c2n1 |
| 2.56 | 0% | 27 nM | – | – | – | Cc1cc(C)n2nc(-c3ccc(CCCF)cc3)c(CC(=O)N3CCOCC3)c2n1 |
| 2.69 | 0% | 17 nM | – | – | – | Cc1cc(C)n2nc(-c3ccc(CCCF)cc3)c(CC(=O)NC3CC3)c2n1 |
| 4.08 | 0% | 1.1 nM | > 1000 µL/min/mg | > 1000 µL/min/mg | > 1000 µL/min/mg | Cc1cc(C)n2nc(-c3ccc(CCCF)cc3)c(CC(=O)N(C)CCc3ccccc3)c2n1 |
| 0.87 | 0% | 260 nM | – | – | – | Cc1cc(C)n2nc(-c3ccc(CCCF)cc3)c(CC(=O)N3CCNCC3)c2n1 |
| 4.39 | 0% | 0.26 nM | > 1000 µL/min/mg | > 1000 µL/min/mg | > 1000 µL/min/mg | CCCN(CCC)C(=O)Cc1c(-c2ccc(CCCF)cc2)nn2c(C)cc(C)nc12 |
| 3.56 | 0% | 2.2 nM | > 1000 µL/min/mg | 931 µL/min/mg | 424 µL/min/mg | Cc1cc(C)n2nc(-c3ccc(CCCF)cc3)c(CC(=O)N3CCCCC3)c2n1 |
| 3.16 | 0% | 1.2 nM | 610 µL/min/mg | 947 µL/min/mg | 270 µL/min/mg | Cc1cc(C)n2nc(-c3ccc(CCCF)cc3)c(CC(=O)N(C)Cc3ccccn3)c2n1 |
| 2.73 | 0% | 32 nM | – | – | – | Cc1cc(C)n2nc(-c3ccc(CCCF)cc3)c(CC(=O)N3CCC3)c2n1 |
| 3.51 | 0% | – | > 1000 µL/min/mg | 865 µL/min/mg | 241 µL/min/mg | CCN(CC)C(=O)Cc1c(-c2ccc(CCCF)cc2)nn2c(C)cc(C)nc12 |
| 2.68 | 2% | 15 nM | – | – | – | Cc1cc(C)n2nc(-c3ccc(CCCF)cc3)c(CC(=O)N(C)C)c2n1 |
| – | 0% | – | > 1000 µL/min/mg | 408 µL/min/mg | 68 µL/min/mg | CCN(CC)C(=O)Cc1c(-c2ccc(OCCF)cc2)nn2c(C)cc(C)nc12 [DPA-714] |
| 3.65 | 0% | 0.25 nM | > 1000 µL/min/mg | 781 µL/min/mg | 321 µL/min/mg | CCCN(C)C(=O)Cc1c(-c2ccc(CCCF)cc2)nn2c(C)cc(C)nc12 |
| 3.98 | 0% | 0.3 nM | > 1000 µL/min/mg | > 1000 µL/min/mg | > 1000 µL/min/mg | Cc1cc(C)n2nc(-c3ccc(CCCF)cc3)c(CC(=O)N(C)Cc3ccccc3)c2n1 |
